From ChEMBL document CHEMBL5338794, “Optimization of Orally Bioavailable Antileishmanial 2,4,5-Trisubstituted Benzamides” (J Med Chem, 2023)
≈ marks a conversion by molar mass, not a printed value.

Tests used:
Leishmania mexicana = assay: Antileishmanial activity against renilla luciferase-expressing Leishmania mexicana promastigotes infected in mouse J774.A1 cells assessed as inhibition of intracellular amastigotes growth incubated for 96 hrs by Renilla luciferase assay; type: functional, organism-based; settings: J774.A1, 96 h
BJ = assay: Cytotoxicity against human BJ cells assessed as reduction in cell viability incubated for 72 hrs by Cell TiterGlo assay; type: functional, cell-based
[1] = Kinetic aqueous solubility of the compound in PBS at pH 7.4 incubated for 18 hrs by LC-MS analysis; type: physicochemical; settings: read-out: Kinetic_solubility
[2] = Metabolic stability in CD-1 mouse liver microsomes assessed as half life at 1 uM and measured upto 60 mins in presence of NADPH regenerating system by LC-MS/MS analysis; type: ADME, Microsome; settings: 1 h
Outline: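 Half-life and intrinsic clearance determined by incubation with mouse liver microsomes.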

Row | SMILES | EC50 (Leishmania mexicana) [nM] | EC50 (BJ) [nM] | other results
1 | O=C(Nc1cccc(Cl)c1)c1ccc(N2CCNCC2)c([N+](=O)[O-])c1 | 1400 | – | –
2 | Cc1ccc(-c2nc3ccccc3s2)cc1NC(=O)c1cnccc1Cl | 8800 | – | –
3 | Cc1ccc(NC(=O)c2cc([N+](=O)[O-])c(F)cc2Cl)cc1 | 1200 | – | –
4 | Cc1ccc(C(F)(F)F)cc1NC(=O)c1cc([N+](=O)[O-])c(F)cc1Cl | 1700 | – | –
5 | Cc1ccc(C)c(NC(=O)c2cc([N+](=O)[O-])c(F)cc2Cl)c1 | 2400 | – | –
6 | O=C(Nc1ccc(Cl)c(Cl)c1)c1cc([N+](=O)[O-])c(F)cc1F | 200 | 2400 | –
7 | Cc1ccc(-c2nc3ccccc3s2)cc1NC(=O)c1cc([N+](=O)[O-])ccc1C(F)(F)F | 56000 | – | –
8 | O=C(Nc1cncc(-c2nc3ccccc3o2)c1)c1cc([N+](=O)[O-])c(N2CCNCC2)cc1Cl | 800 | 3100 | solubility kinetic at 18 h [1]: 12.4 µM (≈ 5.94 µg/mL); t1/2 [2]: 2.17 h
9 | Cc1ccc(-c2nc3ccccc3s2)cc1NC(=O)c1cc([N+](=O)[O-])c(N2CCN(C)CC2)cc1Cl | 800 | > 25000 | solubility kinetic at 18 h [1]: < 0.3 µM; t1/2 [2]: 0.217 h
10 | O=C(Nc1ccc(Cl)c(Cl)c1)c1ccc(F)c([N+](=O)[O-])c1 | 1100 | – | –
11 | Cc1ccc(-c2nc3ccccc3s2)cc1NC(=O)c1cc([N+](=O)[O-])c(NCCN(C)C)cc1Cl | 800 | 17200 | –
12 | O=C(Nc1cnc(Cl)c(Cl)c1)c1cc([N+](=O)[O-])c(F)cc1Cl | 500 | – | –
13 | Cc1ccc(-c2nc3ccccc3s2)cc1NC(=O)c1cc([N+](=O)[O-])c(NCCN)cc1Cl | 300 | 6300 | –
14 | Cc1ccc(-c2nc3ccccc3o2)cc1NC(=O)c1cc([N+](=O)[O-])c(N2CCN(C)CC2)cc1Cl | 800 | 4600 | –
15 | O=C(Nc1cncc(-c2nc3ccccc3o2)c1)c1cc([N+](=O)[O-])c(F)cc1F | 500 | > 30000 | –
16 | Cc1ccc(-c2nc3ccccc3s2)cc1NC(=O)c1ccc(Cl)nc1 | 8200 | – | –
17 | Cc1ccc(-c2nc3ccccc3s2)cc1NC(=O)c1cc([N+](=O)[O-])c(N2CC3(CN(C(=O)OC(C)(C)C)C3)C2)cc1Cl | 63000 | – | –
18 | O=C(Nc1ccc(Cl)c(Cl)c1)c1cc([N+](=O)[O-])c(F)cc1Cl | 900 | 4200 | –
19 | O=C(Nc1cccc(-c2nc3ccccc3o2)c1)c1cc([N+](=O)[O-])c(F)cc1F | 800 | 4500 | –
20 | Cc1ccc(-c2nc3ccccc3s2)cc1NC(=O)c1cnccc1F | 27000 | – | –
21 | CN1CCN(c2cc(Cl)c(C(=O)Nc3cccc(-c4nccs4)c3)cc2[N+](=O)[O-])CC1 | 2100 | – | –
22 | N#Cc1ccc(NC(=O)c2ccc(N3CCNCC3)c([N+](=O)[O-])c2)cc1 | 5400 | – | –
23 | Cc1ccc(-c2nc3ccccc3s2)cc1NC(=O)c1ccc(Br)cc1Cl | 57000 | – | –
24 | Cc1ccc(-c2nc3ccccc3s2)cc1NC(=O)c1cc([N+](=O)[O-])c(Cl)cc1F | 2000 | – | –
25 | Cc1ccc(-c2nc3ccccc3s2)cc1NC(=O)c1cc([N+](=O)[O-])c(N(C)CCN(C)C)cc1Cl | 400 | 6100 | –

Row | SMILES | EC50 (Leishmania mexicana) [nM] | EC50 (BJ) [nM] | other results
26 | Cc1ccc(-c2nc3ccccc3s2)cc1NC(=O)c1cc([N+](=O)[O-])c(Cl)cc1Cl | 4300 | – | –
27 | O=C(Nc1cccnc1)c1cc([N+](=O)[O-])c(F)cc1Cl | 4600 | – | –
28 | Cc1ccc(-c2nc3ccccc3s2)cc1NC(=O)c1cc([N+](=O)[O-])ccc1F | 64000 | – | –
29 | N#Cc1ccc(NC(=O)c2cc([N+](=O)[O-])c(F)cc2Cl)cc1 | 1000 | – | –
30 | O=C(Nc1ccc(-c2ccccc2)cc1)c1cc([N+](=O)[O-])c(F)cc1Cl | 1300 | – | –
31 | O=C(Nc1cccc(-c2cccnc2)c1)c1cc([N+](=O)[O-])c(F)cc1Cl | 2000 | – | –
32 | Cc1ccc(-c2nc3ccccc3s2)cc1NC(=O)c1ccc(F)c([N+](=O)[O-])c1 | 1200 | – | –
33 | Cc1ccc(-c2nc3ccccc3s2)cc1NC(=O)c1ccc(Br)cc1F | 45000 | – | –
34 | Cc1ccc(-c2nc3ccccc3o2)cc1NC(=O)c1cc([N+](=O)[O-])c(F)cc1Cl | 400 | 16000 | –
35 | O=C(Nc1cnc(Cl)c(Cl)c1)c1ccc(N2CCNCC2)c([N+](=O)[O-])c1 | 1200 | – | –
36 | O=C(Nc1cccc(-c2nc3ccccc3o2)c1)c1cc([N+](=O)[O-])c(F)cc1Cl | 900 | > 30000 | –
37 | Cc1ccc(-c2nc3ccccc3s2)cc1NC(=O)c1ccc(Cl)c([N+](=O)[O-])c1 | 20000 | – | –
38 | Cc1ccc(-c2nc3ccccc3s2)cc1NC(=O)c1cc([N+](=O)[O-])c(N2CC3(CNC3)C2)cc1Cl | 700 | 11300 | –
39 | O=C(Nc1ccc(F)cc1)c1cc([N+](=O)[O-])c(F)cc1Cl | 1200 | – | –
40 | Cc1ccc(-c2nc3ccccc3s2)cc1NC(=O)c1ccc(F)nc1 | 6400 | – | –
41 | CC(=O)Nc1cccc(NC(=O)c2cc([N+](=O)[O-])c(F)cc2Cl)c1 | 2900 | – | –
42 | Cc1ccc(-c2nc3ccccc3s2)cc1NC(=O)c1cc([N+](=O)[O-])c(N2CCNCC2)cc1Cl | 700 | > 14500 | –
43 | O=C(Nc1ccc(Cl)c(Cl)c1)c1ccc(N2CCNCC2)nc1 | 1400 | – | –
44 | O=C(Nc1ccc(F)c(F)c1)c1cc([N+](=O)[O-])c(F)cc1Cl | 1300 | – | –
45 | Cc1cc(Cl)c(Cl)cc1NC(=O)c1cc([N+](=O)[O-])c(F)cc1F | 300 | 1300 | –
46 | O=C(Nc1cncc(-c2nc3ccccc3s2)c1)c1cc([N+](=O)[O-])c(F)cc1Cl | 900 | 4900 | –
47 | O=C(Nc1cccc(-c2nccs2)c1)c1ccc(N2CCNCC2)c([N+](=O)[O-])c1 | 1400 | – | –
48 | Cc1ccc(-c2nc3ccccc3s2)cc1NC(=O)c1cc([N+](=O)[O-])c(F)cc1Cl | 1200 | – | –
49 | Cc1ccc(-c2nc3ccccc3s2)cc1NC(=O)c1cc([N+](=O)[O-])c(N2CC3(COC3)C2)cc1Cl | 29000 | – | –
50 | O=C(Nc1ccc(F)c(Cl)c1)c1cc([N+](=O)[O-])c(F)cc1Cl | 1000 | – | –

Row | SMILES | EC50 (Leishmania mexicana) [nM] | EC50 (BJ) [nM] | other results
51 | O=C(Nc1cccc(Cl)c1)c1cc([N+](=O)[O-])c(F)cc1F | 600 | 1800 | –
52 | CN1CCN(c2cc(Cl)c(C(=O)Nc3cncc(-c4nc5ccccc5s4)c3)cc2[N+](=O)[O-])CC1 | 900 | > 30000 | –
53 | COc1cc(Cl)ncc1C(=O)Nc1cc(-c2nc3ccccc3s2)ccc1C | 42000 | – | –
54 | O=C(Nc1cccc(-c2nccs2)c1)c1cc([N+](=O)[O-])c(F)cc1F | 400 | 1500 | –
55 | O=C(Nc1cccc(-c2ccccn2)c1)c1cc([N+](=O)[O-])c(F)cc1Cl | 1100 | – | –
56 | Cc1ccc(-c2nc3ccccc3s2)cc1NC(=O)c1ccc(F)c(C(F)(F)F)c1 | 21000 | – | –
57 | O=C(Nc1cncc(-c2nc3ccccc3o2)c1)c1cc([N+](=O)[O-])c(F)cc1Cl | 1000 | 2900 | –
58 | Cc1ccc(-c2nc3ccccc3s2)cc1NC(=O)c1cc([N+](=O)[O-])c(NC2CCN(C)CC2)cc1Cl | 800 | 9200 | –
59 | Cc1cc(Cl)c(Cl)cc1NC(=O)c1cc([N+](=O)[O-])c(F)cc1Cl | 800 | 4200 | –
60 | O=C(Nc1ccc(Cl)cc1)c1cc([N+](=O)[O-])c(F)cc1Cl | 1100 | – | –
61 | Cc1ccc(-c2nc3ccccc3s2)cc1NC(=O)c1ccc(N2CCNCC2)c([N+](=O)[O-])c1 | 300 | 8600 | –
62 | Cc1ccc(-c2nc3ccccc3s2)cc1NC(=O)c1cnccc1C#N | 51000 | – | –
63 | O=C(Nc1cccc(-c2ncco2)c1)c1cc([N+](=O)[O-])c(F)cc1Cl | 900 | – | –
64 | Cc1ccc(-c2nc3ccccc3s2)cc1NC(=O)c1cnccc1O | 53000 | – | –
65 | O=C(Nc1cccc(Cl)c1)c1ccc(F)c([N+](=O)[O-])c1 | 4000 | – | –
66 | Cc1ccc(Br)cc1NC(=O)c1cc([N+](=O)[O-])c(F)cc1Cl | 1400 | – | –
67 | Cc1ccc(-c2nc3ccccc3s2)cc1NC(=O)c1cc([N+](=O)[O-])c(NCCNC(=O)OC(C)(C)C)cc1Cl | 700 | > 25000 | –
68 | O=C(Nc1cccc(-c2ncco2)c1)c1ccc(N2CCNCC2)c([N+](=O)[O-])c1 | 3100 | – | –
69 | Cc1cc(Cl)c(Cl)cc1NC(=O)c1ccc(F)c([N+](=O)[O-])c1 | 2400 | – | –
70 | O=C(Nc1cccc(-c2nccs2)c1)c1cc([N+](=O)[O-])c(N2CCNCC2)cc1Cl | 1500 | – | –
71 | Cc1ccc(-c2nc3ccccc3s2)cc1NC(=O)c1cnc(Cl)cc1Cl | 9800 | – | –
72 | O=C(Nc1cnc(Cl)c(Cl)c1)c1cc([N+](=O)[O-])c(F)cc1F | 200 | 1600 | –
73 | O=C(Nc1cccc(-c2nccs2)c1)c1cc([N+](=O)[O-])c(F)cc1Cl | 1300 | – | –
74 | COc1ccncc1C(=O)Nc1cc(-c2nc3ccccc3s2)ccc1C | 31000 | – | –
